According to ChEMBL document CHEMBL1128427, “Novel inhibitors of the nuclear factor of activated T cells (NFAT)-mediated transcription of beta-galactosidase: potential immunosuppressive and antiinflammatory agents” (J Med Chem, 1995):

Experiments:
[1] = Inhibition of nuclear factor of activated T-cells (NFAT) mediated transcription of beta-galactosidase in J.NFATZ.1 cells; format: functional, cell-based, T-cell
Jurkat [2] = assay: Binding affinity was measured on jurkat cell membrane using [3H3C] as radioligand; format: functional, cell membranes, Homo sapiens
Jurkat [3] = assay: Binding affinity was measured on jurkat cell membrane using [3H3C] as radioligand.; format: functional, cell membranes, Homo sapiens
Jurkat [4] = assay: Inhibition of beta-galactosidase as expression in J.NFATZ.1 cells at 10 uM mediated by nuclear factor of activated T-cells transcription; format: functional
Jurkat [5] = assay: Concentration required to inhibit nuclear factor of activated T-cells mediated transcription of beta-galactosidases expression in J.NFATZ.1 cells; Not active; format: functional, cell-based
How it was run: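 J.NFATZ.1 cells, 1.25×10^5 per well, were stimulated with PMA (2 ng/mL final) and ionomycin (25 μM final) in the presence of compound (0.1% DMSO final). Incubation 5 h at 37 °C. Cells were lysed and incubated 1 h at 37 °C with 4-methylumbelliferyl β-D-galactoside (10 μg/mL final, pH 7.8). Fluorescence read at […]. IC50 obtained by four-parameter logistic fit.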

IC50 ([1]; T-cell)	SMILES	other results
320 nM	Cc1ccc(Cn2cc3c(=O)n(C)c(=O)n(CC(C)C)c3c2)cc1	
1200 nM	CC(C)Cn1c(=O)n(C)c(=O)c2cn([C@H](C)c3ccccc3)cc21	Ki (Jurkat [2]): 562 nM
2500 nM	CC(C)Cn1c(=O)n(C)c(=O)c2cc(OCc3ccccc3)ccc21	
6 nM	CC(C)Cn1c(=O)n(C)c(=O)c2c(SCCCO)n(Cc3cccc4ccccc34)cc21	Ki (Jurkat [2]): 1.1 nM
360 nM	COc1ccc(Cn2cc3c(c2SC)c(=O)n(C)c(=O)n3CC(C)C)cc1	Ki (Jurkat [2]): 305 nM
166 nM	COc1ccc(Cn2cc3c(=O)n(C)c(=O)n(CC(C)C)c3c2)cc1I	
260 nM	CSc1ccc(Cn2cc3c(=O)n(C)c(=O)n(CC(C)C)c3c2)cc1	
26 nM	CC(C)Cn1c(=O)n(C)c(=O)c2cn(Cc3cccc4ccccc34)cc21	Ki (Jurkat [3]): 23 nM
378 nM	COc1ccc(Cn2cc3c(=O)n(C)c(=O)n(CC(C)C)c3c2)cc1OC	
275 nM	COc1ccccc1Cn1cc2c(=O)n(C)c(=O)n(CC(C)C)c2c1	Ki (Jurkat [3]): 170 nM
150 nM	Cc1c2c(cn1Cc1cccc3ccccc13)c(=O)n(C)c(=O)n2CC(C)C	
186 nM	CC(C)Cn1c(=O)n(C)c(=O)c2cn(C3CCc4ccccc43)cc21 (centres undefined)	
	CCC(C)n1c(=O)n(C)c(=O)c2cn(C3Cc4cccc5cccc3c45)cc21 (stereo in doubt; 5g4)	IC50 ([1]; t-cell): 48 nM
815 nM	CC(C)CCn1c(=O)n(C)c(=O)c2cn(Cc3cccc4ccccc34)cc21	
240 nM	COc1ccc(Cn2cc3c(=O)n(C)c(=O)n(CC(C)C)c3c2)cc1	
	CC(C)Cn1c(=O)n(C)c(=O)c2ccc(NCc3ccccc3)cc21	Inhibition (Jurkat [4]): 40%
3000 nM	CC(C)Cn1c(=O)[nH]c(=O)c2cn(Cc3cccc4ccccc34)cc21	
89 nM	CSc1c2c(=O)n(C)c(=O)n(CC(C)C)c2cn1Cc1cccc2ccccc12	
89 nM	CC(C)Cn1c(=O)n(C)c(=O)c2cn(Cc3ccc(O)c(I)c3)cc21	
2250 nM	CC(C)Cn1c(=O)n(C)c(=O)c2cc3c(cc21)O[C@H](c1ccccc1)O3	
	COC(=O)c1ccc(CNc2ccc3c(c2)c(=O)n(C)c(=O)n3CC(C)C)cc1	Inhibition (Jurkat [4]): 35%
75 nM	CC(C)Cn1c(=O)n(C)c(=O)c2cn(Cc3ccc4ccccc4c3)cc21	Ki (Jurkat [3]): 29.4 nM
190 nM	CCCCOc1ccc(Cn2cc3c(=O)n(C)c(=O)n(CC(C)C)c3c2)cc1	
275 nM	COc1cccc(Cn2cc3c(=O)n(C)c(=O)n(CC(C)C)c3c2)c1	
	CCC(C)n1c(=O)n(C)c(=O)c2cn(C3Cc4cccc5cccc3c45)cc21 (stereo in doubt; 5g)	IC50 ([1]; t-cell): 5.4 nM
870 nM	CC(C)Cn1c(=O)n(C)c(=O)c2cn(Cc3ccccc3)cc21	
310 nM	COc1ccc(Cn2cc3c(=O)n(C)c(=O)n(CC(C)C)c3c2)c(OC)c1	Ki (Jurkat [2]): 88 nM
90 nM	CCn1c(=O)c2cn(Cc3cccc4ccccc34)cc2n(CC(C)C)c1=O	

IC50 ([1]; T-cell)	SMILES	other results
630 nM	CC(C)Cn1c(=O)n(C)c(=O)c2cn(Cc3ccccc3F)cc21	
440 nM	CCn1c(=O)n(C)c(=O)c2cn(Cc3cccc4ccccc34)cc21	
8 nM	CC(C)Cn1c(=O)n(C)c(=O)c2cn(C3Cc4cccc5cccc3c45)cc21 (centres undefined)	
4030 nM	CC(C)Cn1c(=O)n(C)c(=O)c2cc(CCc3ccccc3)ccc21	
640 nM	CC(C)Cn1c(=O)n(C)c(=O)c2cn(Cc3ccc(O)cc3)cc21	
1300 nM	CC(C)Cn1c(=O)n(C)c(=O)c2cn([C@@H](C)c3ccccc3)cc21	Ki (Jurkat [2]): 301 nM
224 nM	COc1cccc(Cn2cc3c(=O)n(C)c(=O)n(CC(C)C)c3c2)c1OC	
1200 nM	CC(C)Cn1c(=O)n(C)c(=O)c2cn(Cc3cccc(Cl)c3Cl)cc21	
	CNC(=O)CCCn1c(=O)c2cn(Cc3cccc4ccccc34)cc2n(CC(C)C)c1=O	IC50 (Jurkat [5]): Not Active
1460 nM	CC(C)Cn1c(=O)n(C)c(=O)c2cn(C(c3ccccc3)c3ccccc3)cc21	
435 nM	CC(C)Cn1c(=O)n(C)c(=O)c2cn(Cc3ccc(Cl)cc3)cc21	
	CCC(C)n1c(=O)n(C)c(=O)c2cn(C3Cc4cccc5cccc3c45)cc21 (stereo in doubt; 5g3)	IC50 ([1]; t-cell): 17 nM
800 nM	COc1ccc(Cn2cc3c(c2CN2CCOCC2)c(=O)n(C)c(=O)n3CC(C)C)cc1	Ki (Jurkat [2]): 315 nM
260 nM	CC(C)Cn1c(=O)n(C)c(=O)c2cn(Cc3ccccc3Cl)cc21	Ki (Jurkat [3]): 122 nM
21.5 nM	CC(C)n1c(=O)n(C)c(=O)c2cn(Cc3cccc4ccccc34)cc21	Ki (Jurkat [2]): 15.3 nM
1300 nM	CC(C)Cn1c(=O)n(C)c(=O)c2cn(Cc3ccc(C(F)(F)F)cc3)cc21	
1210 nM	Cn1c(=O)c2cn(Cc3cccc4ccccc34)cc2n(CC2CCCCC2)c1=O	
4480 nM	CC(C)Cn1c(=O)n(C)c(=O)c2cc3c(cc21)O[C@](C)(c1ccccc1)O3	
660 nM	CC(C)Cn1c(=O)[nH]c(=O)c2cn(C3Cc4cccc5cccc3c45)cc21 (centres undefined)	Ki (Jurkat [2]): 454 nM
1320 nM	CC(C)Cn1c(=O)n(C)c(=O)c2cc(NCc3ccccc3F)ccc21	
2050 nM	CC(C)Cn1c(=O)n(C)c(=O)c2ccc(OCc3ccccc3)cc21	
	CC(C)Cn1c(=O)n(C)c(=O)c2cc(NCc3ccc(C(=O)O)cc3)ccc21	Inhibition (Jurkat [4]): 30%
	CC(C)Cn1c(=O)n(C)c(=O)c2cc(NCc3ccc(C(C)(C)C)cc3)ccc21	Inhibition (Jurkat [4]): 34%
3950 nM	CC(O)Cn1c(=O)n(C)c(=O)c2cn(Cc3cccc4ccccc34)cc21 (centres undefined)	Ki (Jurkat [2]): 697 nM
140 nM	Cn1c(=O)c2cn(Cc3cccc4ccccc34)cc2n(CC2CC2)c1=O	
4470 nM	CC(C)Cn1c(=O)n(C)c(=O)c2cc(NCc3ccccc3)ccc21	
312 nM	CC(C)Cn1c(=O)n(C)c(=O)c2cn(C3Cc4ccccc4C3)cc21	Ki (Jurkat [2]): 4.8 nM
